B1: tRNA (parent)
chain: GUUCCGUUGGCGUAAUGGUAACGCGUCUCCCUCCUAAGGAGAAGACUGCGGGUUCGAGUCCCGUACGGAACG

We go through 37 variants from the RNAGym collection of RNA variant scans (doi:10.1126/science.aae0568).

Variants at the floor of the assay were thinned out. Where only a bound is given, the exact number is not on record here.

The data set covers variants of B1. Briefly: yeast fitness relative to wild type (ratio to wild type); higher = fitter; tRNA-Arg(CCU), competitive growth, 37 C, YPD. The method, boiled down:
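Variants of the tRNA-Arg(CCU) gene were chemically synthesised with a 3% per-site mutation rate across 69 sites and placed at the native genomic locus in Saccharomyces cerevisiae. Six parallel replicates of the pooled strains were competed in YPD at 37°C for 24 hours, and gene amplicons from the start and end populations were read by 100-nucleotide paired-end sequencing. Darwinian fitness relative to wild type was derived from changes in genotype frequencies. Genotypes required ≥ 100 starting reads, and estimates < 0.5 were set to 0.5.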
On to GUUCCGUUGGCGUAAUGGUAACGCGUGUCCCUCCUAAGGAGAGGACGGCGGGUUCGAGUCCCGUACGGAGCG [C27G A43G U47G A70G], for which the yeast fitness is no more than 0.5. Consider GUUCCGUGGGCGUAAUGGUAACGCGUCUCCCUCCUCAGGAGAAGUCUGUGGGUUCGAGUCCCGUACGGAACG [U8G A36C A45U C49U], for which the yeast fitness was no more than 0.5. For GUUCCGUUGGCGUAAUGGUAAUGCGUCUCCGUCCAAAGGAGAAGACUGUGGGUUCGAGUCCCGUAUAGAACG [C22U C31G U35A C49U C66U G67A] the value was no more than 0.5; for GUUCCGUUGGCGUAAUGGUAACACGUCUCCCUCCUUAGCAGAAGACUGCAGGUUCGAGUCCCGUACGGAACG [G23A A36U G39C G50A], no more than 0.5; for GUUCCGUUGGCGUAAGGGUAACGCGUCUCCCUCCUAAGGACAAGACUGCGGGUUCGAGUCCCGUACGGAACG [U16G G41C], 0.604. With GUUCCAUUGGCGUAAUGGUAACGCGUCUCCCUCCUAAGGUGAAGACUGCGGGUUCCAGUCCCGUACGGAACG [G6A A40U G56C] the figure was no more than 0.5; with GCUCCGUUGGCGUAAUGGUAACGCGUCUCCCUCCUAAGGAGGAGACUGCGGGUUCGAGUCGCGUACGGAACG [U2C A42G C61G], no more than 0.5. For GUUCUGUUGGCGUAAUGGUAACGCGUCUCCCUCCUAAGGAGAAGACUGCGGGAUCGAGUCCCGUACGGAACG [C5U U53A] the value was 0.604. Turning to GUUCUGUAGGUGUAAUGGUAACGCGUCUCCCUCCGAAGGAGAUGAGUGCGGGCUCGAGUCCCGUACGGCACG [C5U U8A C11U U35G A43U C46G U53C A69C], the yeast fitness was no more than 0.5. Take GUUCCAUUGGCGAAAUAGUAACCCGUCUCCCUCCUAAGGAGAAGGCUGCGGGUUCGAGUCCCGUACGGAACG [G6A U13A G17A G23C A45G]: the yeast fitness came to 0.602. Turning to GUUCCGUUGGCGUAAUGGUAACGAGUCUCCAUACUAAGGAGAAGACUGCGGGUUCGAGUACCGUACGGAACG [C24A C31A C33A C60A], the yeast fitness is no more than 0.5.

With GUUCCGUUAGCGUAAUGGUAAGGCGUCUCCCUCCUAAGGAGAAGACUGCGGGUCCGAGUCCCGUACGGAACG [G9A C22G U54C], the yeast fitness turned out to be 0.589. Regarding GUUCCGUUGGCGUAAUGGUAACGCGUCUCCCUCCUAAGGAGAAGAAUGCGGGUUCGAGUCCAGUACGGAACG [C46A C62A], the yeast fitness stood at 0.805. As for GUUCCGUUGGCGUAAUGGUAACGAGUAACCCUCCUAAGGAGAAGACUGCGGGUUCGAGUCCCGUACGGAACG [C24A C27A U28A], the yeast fitness worked out at 0.53. For GUUCCGUUGGCGUAAUGGUAACGCGGCUCUCUCCUAAGGAGAAGACUGCGGAUUCGAGUCCCGUACGGAACG [U26G C30U G52A], the yeast fitness came out at 0.519. As for GUUCCAUUGGCGUGAUGGUAAGGCGUCUCCCUCCUAAGGAGAAGACUGCGGGUUCGAGUCCCGUACGGAACG [G6A A14G C22G], the yeast fitness is no more than 0.5.

Consider GUUCCGUUGGCGUAAUGGUAGCGCGUCUCCCUCCUAAGGAGAAGACUGCGGGUUCGAGUCCCGUCCGGAACG [A21G A65C], for which the yeast fitness came out at 0.924. For GUUCCGUUGGCGUAUUGGUAACGGGUCUCCCUCCUAAGGAGAAGACUGCGGGAUCGAGUCCCGAACGGAACG [A15U C24G U53A U64A], the yeast fitness was no more than 0.5. Take GUUCGGUUGGCGUAAUGGUAACGCGUCUCCCUCCUAAGGCGAAGACUGCGGAUUCGAGUCCUGUACGGAACG [C5G A40C G52A C62U]: the yeast fitness was no more than 0.5. With GUUCCGUUGGGGUAAUGGUAACGCGUCUCGCUCCUAAGGAGAAGACUGUGGGUUCGAGUCGCGUACGGAGCG [C11G C30G C49U C61G A70G] the figure was no more than 0.5; with GUUCUGUAGGCGUAAUGCUAACGCGUCUCCCUCCUAAGGAGAAGACUGCGGGUUCGAGUCCCGUACGGAACG [C5U U8A G18C], 0.577; with GUUCCGUUGGCAUAAUGGUAACGAGUCUCCCUCCUUAGGAGAAGACUGCGGGUCCGAGUCUCGUACGGAACG [G12A C24A A36U U54C C61U], no more than 0.5. For GUUCCGUUGGCGUAAUGGUAACGCGUGUCUCUCCUAACGAGAAGACUGCGGGUUCGAAUCCCGUACGGAACG [C27G C30U G38C G58A] the value was 0.679; for GUUCCGUUGACGUAAAGGUAACGCGUCUCCCUCCUAAGGAGAAGACUGCGGGUUCGAGUCCCGUACGAAACG [G10A U16A G68A], 0.567; for GUUCCGUUGGCGUAAUGGUAACGCGUCUCCGUCCUAAAGAGAAGACUGCGGGUUCGAGUCCCGUACGGAACG [C31G G38A], 0.802. As for GUUCCGUUGGCGUAAUGGUAACGCGUCUCCCUCCUAAGGAGAAAACUGCAGGUUCGAGUCCCGUACGGAACG [G44A G50A], the yeast fitness stood at 0.891. As for GUUCCGUUGGCGUAAUGGAAACGCGUCUCCUUCCUAAGGAGCAGACUGCGGGUUCGAGUCCCGUACGGAGCG [U19A C31U A42C A70G], the yeast fitness amounted to 0.912. With GUUCCGUUGGCGUAAUGGUAACACGUCUCCCUCCUAAGGAGAAGACUGUGGGUCCGAGUCCCGUACGGAACG [G23A C49U U54C] the figure was no more than 0.5. GUUCGGAUGGCGUAAUGGUAAUGCGUCUCACUCCUAAGGAGAAGACUGGGGGUUUGAGUCCCGUACGGAACG [C5G U7A C22U C30A C49G C55U]: the yeast fitness is 0.552. In the case of GAUCCGUUGGCGUAAUGGUUACGCGUCUCCCUCCUAAGGAGAAGACUGCGGGAUCGAGUACCGUACGGAACG [U2A A20U U53A C60A], the yeast fitness came to 0.558. With GAUCCGUUGGCGUAAUGGUAACGCGUCUCCCUCCUAAGGAGAAGACUGCGGGUUCGAGUCCCGUACCGAACG [U2A G67C] the figure was 0.792; with GUUCCGUUGGGGUGAUGGUAACGCGUCUCCCUCCUAAGGAGAAGACUACGGGUUUGAGUCCCGUCCGGAACG [C11G A14G G48A C55U A65C], 0.759; with GUUCCGUUGGAGUAAUGGUAACGCGUCUACCCCCUAAGGAGAAGACUGCGGGUUCGAGUCCCGUAUGGAACG [C11A C29A U32C C66U], no more than 0.5. In the case of GUUUCGUUGGCGUAAUGGUAACGCGUCUCCCUCCUAAGGAGAACAAUGCGGGUUCCAGUCCCGUACGGAACG [C4U G44C C46A G56C], the yeast fitness is no more than 0.5.

For GUUCCGUUGGCGUAAUGGUAACACGUCUCCCUCCUAAGGUGAAGACUGCGGGUUCGAGUCCCGUACGGAACG [G23A A40U], the yeast fitness is 0.842. With GUUCCGUUGGCGUACUGGUCACGCGUCUACCUCCUAAGGAGAAGACUGCGGGUUCGGGUCCCGUACGGAACG [A15C A20C C29A A57G] the figure was 0.561; with GUCCCGUUGGCGUAAUGGUAACGGGUCUCCCUCCUAAGGAGAAGACUGCGGGUUCGAGUCUCGUACGGAACG [U3C C24G C61U], 0.528.
